{"source": "the RNAGym collection of RNA variant scans (doi:10.1126/science.aae0568)", "parents": {"B1": {"name": "tRNA (parent)", "chain": "GUUCCGUUGGCGUAAUGGUAACGCGUCUCCCUCCUAAGGAGAAGACUGCGGGUUCGAGUCCCGUACGGAACG"}}, "note": "Fewer inactive variants are shown than the library holds.", "data": [{"variants_of": "B1", "test": "yeast fitness relative to wild type (ratio to wild type); higher = fitter; tRNA-Arg(CCU), competitive growth, 37 C, YPD", "procedure,_shortened": "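Variants of the tRNA-Arg(CCU) gene were chemically synthesised with a 3% per-site mutation rate across 69 sites and placed at the native genomic locus in Saccharomyces cerevisiae. Six parallel replicates of the pooled strains were competed in YPD at 37°C for 24 hours, and gene amplicons from the start and end populations were read by 100-nucleotide paired-end sequencing. Darwinian fitness relative to wild type was derived from changes in genotype frequencies. Genotypes required ≥ 100 starting reads, and estimates < 0.5 were set to 0.5.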", "values": [{"variant": "GUUCCGUUGGCGUAAUGGUAACCCGUCUCCCUCCUAAGGAGAAGACUGCGGGUUCGAGUCCCGUACGCAACG", "yeast fitness": 0.697}, {"variant": "GUUCCGUUGGCGUAAUGGUAACCCGUCUCCCUCCUAAGGAGAAGACUGCGGGUUCGAGUCCCGUACCGAACG", "yeast fitness": 0.58}, {"variant": "GUUCCGUUGGCGUAAUGGUAACCCGUCUCCCUCCUAAGGAGAAGACUGCGGGUUCGAGUCACGUACGGAACG", "yeast fitness": "≤ 0.5"}, {"variant": "GUUCCGUUGGCGUAAUGGUAACCCGUCUCCCUCCUAAGGAGAAGACUGCGGGUUCGAGUCGCGUACGGAACG", "yeast fitness": 0.587}, {"variant": "GUUCCGUUGGCGUAAUGGUAACCCGUCUCCCUCCUAAGGAGAAGACUGCGGGUUCGAGUCUCGUACGGAACG", "yeast fitness": 0.703}, {"variant": "GUUCCGUUGGCGUAAUGGUAACCCGUCACCCUCCUAAGAAGAAGACUACGGGUUCGAGUCGCGUAGGGAACG", "yeast fitness": "≤ 0.5"}, {"variant": "GUUCCGUUGGCGUAAUGGUAACCCGCCUCCCUCCUAAGGAGAAGAGUGCGGGUUCGAGUCCCGUACGGAACG", "yeast fitness": 0.57}, {"variant": "GUUCCGUUGGCGUAAUGGUAACCCGUCUCCCUCCUAAGAAGAAGACUGCGGGUUCGAGUCCGGUACGGAACG", "yeast fitness": "≤ 0.5"}, {"variant": "GUUCCGUUGGCGUAAUGGUAACCCAUCUCGCUCCUAAGGAGAAGACUGCGGGUUCGAGUCCCGUCCGGAACG", "yeast fitness": "≤ 0.5"}, {"variant": "GUUCCGUUGGCGUAAUGGUAACCCGUCUCCCUCCUAAGGAGAACACUGUGGGUUCGCGUCCCGUACGGAACG", "yeast fitness": "≤ 0.5"}, {"variant": "GUUCCGUUGGCGUAAUGGUAACCCGUCUCCCUCCUAAGGAGAAGACUGCAGGUUCGAGUCUCGUACGGAACG", "yeast fitness": "≤ 0.5"}, {"variant": "GUUCCGUUGGCGUAAUGGUAACCCGUCGCCCUCCUAAGGAGUAGACUGCGGGUUCGAGACCCGUACGGAACG", "yeast fitness": "≤ 0.5"}, {"variant": "GUUCCGUUGGCGUAAUGGUAACCCGUCUCCCUCCUAAGGAGAAGACUGCCGGUUCGAGUCCCCUACAGAACG", "yeast fitness": 0.64}, {"variant": "GUUCCGUUGGCGUAAUGGUAACCCGCUUCCCUCCUAAGGAGUAGACUGCGGGUUCGAGUCCCGUACGGAACG", "yeast fitness": 0.566}, {"variant": "GUUCCGUUGGCGUAAUGGUAACCCGUCUCCCUCCUAAGGAGAAGACUGCGGGUUCGAGUGCCGUACGCAACG", "yeast fitness": "≤ 0.5"}, {"variant": "GUUCCGUUGGCGUAAUGGUAACCCGUCUCCCUCCUAAGGAGAAGACUGCGGGUUCAGGUCCCGUACGGAACG", "yeast fitness": "≤ 0.5"}, {"variant": "GUUCCGUUGGCGUAAUGGUAACCCGUCUCCCUCCUAAGGAGAAGACUGCGGGUUCGAGUCGCGUACGCAACG", "yeast fitness": 0.5}, {"variant": "GUUCCGUUGGCGUAAUGGUAACCCGUCACCCUCCUCAGGAGAAGACUGCGGGUUCGAGUCCCGUACGGAACG", "yeast fitness": "≤ 0.5"}, {"variant": "GUUCCGUUGGCGUAAUGGUAACCCGUCUCCCUCCUAAGGAGAAGACUGCGGGUUCGAGUCCUGUACGGAACG", "yeast fitness": 0.743}, {"variant": "GUUCCGUUGGCGUAAUGGUAACCCGUCUCCCUCCUAAGGAGAAGACUGCGGGUUCGAGUCCAGUACGGAACG", "yeast fitness": 0.541}, {"variant": "GUUCCGUUGGCGUAAUGGUAACCCGUCUCCCUCCUAACGAGAAGACUGCGGCUUCGAAUCCCGUACGGAACG", "yeast fitness": "≤ 0.5"}, {"variant": "GUUCCGUUGGCGUAAUGGUAACCCGUCUCCCUCCUAAGGAGAAGACUGCGGGUUCGAGUGCCGUACGGAACG", "yeast fitness": "≤ 0.5"}, {"variant": "GUUCCGUUGGCGUAAUGGUAACCCGUCUCCCUCCUAAGGAGAAGACUGCGGGUUCGAGUUCCGUACGGAACG", "yeast fitness": "≤ 0.5"}, {"variant": "GUUCCGUUGGCGUAAUGGUAACCCGUCUCCCUCCUAAGGAGAACAUUGCGGGUUCGAAUCCCGUACGGAACG", "yeast fitness": "≤ 0.5"}, {"variant": "GUUCCGUUGGCGUAAUGGUAACCCGUCUCCCUCCUAAGGAGAAGACUGCGGAUUCGAGUCCCGUACGGAACG", "yeast fitness": "≤ 0.5"}, {"variant": "GUUCCGUUGGCGUAAUGGUAACCCGUCUCCCUCCUAAGGAGAAGACUGCGGCUUCGAGUCCCGUACGGAACG", "yeast fitness": 0.523}, {"variant": "GUUCCGUUGGCGUAAUGGUAACCCGUCUCCCUCCUAAGGAGAAGACUGCGGGUUCGAGUCCCGUAUGGAACG", "yeast fitness": 0.723}, {"variant": "GUUCCGUUGGCGUAAUGGUAACCCGUCUCCCUCCUAAGGAGAAGACUCCGGGUUCGAGUCCCGUACGGUACG", "yeast fitness": "≤ 0.5"}, {"variant": "GUUCCGUUGGCGUAAUGGUAACCCGUCUCCCUCCUAAGGAGAAGACUGCGGGUUCGAGUCCGGUAAGGAACG", "yeast fitness": "≤ 0.5"}, {"variant": "GUUCCGUUGGCGUAAUGGUAACCCGUCUCCCUCCUAAGCAGAAGACUGCGGGUUCGAGUCCCGUACAGAACG", "yeast fitness": "≤ 0.5"}, {"variant": "GUUCCGUUGGCGUAAUGGUAACCCGUCUCCCUCCUAAGGAGAACACUGUGGGUUCGAGUCCCGUACGGAACG", "yeast fitness": "≤ 0.5"}, {"variant": "GUUCCGUUGGCGUAAUGGUAACCCGUCUCCCUCCUAACGAGAAGACUGGGGGUUCGAGUCCCGUACGGAACG", "yeast fitness": 0.534}, {"variant": "GUUCCGUUGGCGUAAUGGUAACCCGUCUCCCUCCUAAGGAGAAGACUGCGAGUUCGAGUCCCGUACGGAACG", "yeast fitness": 0.671}, {"variant": "GUUCCGUUGGCGUAAUGGUAACCCGACUCCCUCCUAAGGAGAAGACUGCAGGUUCGAGUCCCGUCCGGAACG", "yeast fitness": 0.533}, {"variant": "GUUCCGUUGGCGUAAUGGUAACCCGCUUCCCUCCUAAGGAGAAGAUUGCGGGUUCGAGUCCCGUACGGCACG", "yeast fitness": "≤ 0.5"}, {"variant": "GUUCCGUUGGCGUAAUGGUAACCCGUCUCCCUCCUAAGGAGAAGACUGCGGGUUCGACUCCCGUACGGAACG", "yeast fitness": 0.669}, {"variant": "GUUCCGUUGGCGUAAUGGUAACCCGUCUCCCUCCUAAGGAGAAGACUCCGGGUUCGAGUCCCGUACGGAACG", "yeast fitness": 0.686}, {"variant": "GUUCCGUUGGCGUAAUGGUAACCCGUCUCCCUCCUAAGGAGAAGACUACGGGUUCGAGUCCCGUACGGAACG", "yeast fitness": 0.668}]}]}
